According to ChEMBL document CHEMBL4673403, “Development of a Hematopoietic Prostaglandin D Synthase-Degradation Inducer” (ACS Med Chem Lett, 2021):
pIC50: −log10 of the molar value. One block for each compound: values may come before it. Active and inactive are the calls of the source. No cut-off for these calls is given here.

What was measured:
[1] = biological target: T1, Hematopoietic prostaglandin D synthase (Homo sapiens, UniProt O60760); test: Inhibition of HPGDS in human KU812 cells assessed as reduction in PGD2 level at 10 to 100 nM incubated for 24 hrs followed by A23187 treatment and measured after 30 mins and subsequent compound washout then further incubated for 6 hrs in compound-free medium by ELISA; type: cell-based; details: KU812 cell line, dose 10-100 nM, time 1470.0 min
Outline: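 KU812 cells exposed to compounds 24 h, washed four times, kept 6 h compound-free, then stimulated with 5 μM A23187 for 30 min; medium PGD2 measured. Means ± SD, n = 3; two-tailed t test.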

[2] = Solubility of the compound; type: physicochemical
[3] = biological target: T1, Hematopoietic prostaglandin D synthase; test: Inhibition of HPGDS in human KU812 cells assessed as reduction in PGD2 level at 10 to 100 nM incubated for 24 hrs followed by A23187 treatment and measured after 30 mins by ELISA; type: cell-based; details: KU812 cell line, dose 10-100 nM, time 1470.0 min
Outline: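 After 24 h compound exposure, KU812 cells stimulated with 5 μM A23187 for 30 min with compound still present; PGD2 measured in medium. Means ± SD, n = 3; two-tailed t test.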

[4] = biological target: T1, Hematopoietic prostaglandin D synthase; test: Inhibition of recombinant human HPGDS expressed in Escherichia coli BL21 (DE3) measured after 3 mins by spectrophotometric analysis
[5] = biological target: T1, Hematopoietic prostaglandin D synthase; test: Binding affinity to recombinant human HPGDS expressed in Escherichia coli BL21 (DE3) measured after 1 hr by fluorescence polarization assay
Outline: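 Competitive binding to H-PGDS read by fluorescence polarization with a fluorescence probe.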

[6] = biological target: T2, Protein cereblon/Hematopoietic prostaglandin D synthase (Homo sapiens) (UniProt O60760+Q96SW2); test: Protac activity at CRBN/HPGDS in human KU812 cells assessed as induction of HPGDS degradation at 10 to 100 nM incubated for 24 hrs followed by compound washout and further incubated for 6 hrs in compound-free medium by Western blot analysis; type: cell-based; details: KU812 cell line, dose 10-100 nM
Outline: (§1)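 KU812 cells incubated with compounds 24 h, washed four times, then held 6 h in compound-free medium. Western blot H-PGDS/β-actin normalized to vehicle as 100; means ± SD, n = 3; two-tailed t test.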

[7] = biological target: T2, Protein cereblon/Hematopoietic prostaglandin D synthase (Homo sapiens); test: Protac activity at CRBN/HPGDS in human KU812 cells assessed as induction of HPGDS degradation at 100 nM measured after 6 hrs in presence of proteasome inhibitor MG132 by Western blot analysis; type: cell-based; details: KU812 cell line
Outline: (§2)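 KU812 cells given 100 nM degrader with or without 10 μM MG132 or 10 μM MLN7243 for 6 h. Western blot H-PGDS/β-actin normalized to vehicle as 100; means ± SD, n = 3.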

KU812 = test: Effect on HPGDS mRNA expression in human KU812 cells up to 1000 nM measured after 6 hrs by SYBR green based qRT-PCR analysis; type: functional, cell-based; details: dose nM <=1000, time 6.0 hrs
Outline: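 KU812 cells treated with the indicated concentrations for 6 h. H-PGDS mRNA expressed relative to vehicle, set to 1; means ± SD, n = 3; two-tailed Student's t test versus vehicle.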

[8] = biological target: T2, Protein cereblon/Hematopoietic prostaglandin D synthase (Homo sapiens); test: Protac activity at CRBN/HPGDS in human KU812 cells assessed as reduction in HPGDS protein level at >=10 nM measured after 3 hrs by Western blot analysis; type: cell-based; details: KU812 cell line, dose nM >=10, time 3.0 hrs
Outline: (§3)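 KU812 cells exposed to graded concentrations for 3, 6 or 24 h. Western blot; H-PGDS/β-actin ratio normalized to vehicle control as 100; means ± SD, n = 3.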

[9] = biological target: Protein cereblon/G2/mitotic-specific cyclin-B1 (Homo sapiens) (UniProt P14635+Q96SW2); test: Protac activity at CRBN/Cyclin B1 in human KU812 cells assessed as decrease in cyclin B1 protein level by measuring protein turnover at 100 nM measured within 6 hrs in presence of protein synthesis inhibitor cycloheximide by Western blot analysis; type: cell-based; details: KU812 cell line
Outline: (§4)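 KU812 cells given 10 μg/mL cycloheximide with or without 100 nM degrader for the indicated periods. H-PGDS/β-actin and cyclin B1/β-actin ratios by Western blot, normalized to time 0 control as 100; means ± SD, n = 3.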

[10] = biological target: T2, Protein cereblon/Hematopoietic prostaglandin D synthase (Homo sapiens); test: Protac activity at CRBN/HPGDS in human MEG01s cells assessed as reduction in HPGDS protein level up to 1000 nM measured after 6 hrs by Western blot analysis; type: cell-based; details: dose nM <=1000, time 6.0 hrs
[11] = biological target: T2, Protein cereblon/Hematopoietic prostaglandin D synthase (Homo sapiens); test: Competitive binding affinity to HPGDS in human KU812 cells assessed as induction of CRBN-mediated degradation of HPGDS at 100 nM after 6 hrs in presence of excess pomalidomide by Western blot analysis; type: cell-based; details: KU812 cell line
Outline: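 KU812 cells given 100 nM degrader and/or 10 μM pomalidomide for 6 h. Western blot H-PGDS/β-actin normalized to vehicle as 100; means ± SD, n = 3.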

[12] = biological target: T2, Protein cereblon/Hematopoietic prostaglandin D synthase (Homo sapiens); test: Protac activity at CRBN/HPGDS in human KU812 cells assessed as induction of HPGDS degradation at 1 uM measured after 6 hrs by Western blot analysis; type: cell-based; details: KU812 cell line
Outline: (§5)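 KU812 cells incubated 6 h with 1 μM degrader or with the ligand mixture (TFC-007 plus pomalidomide, 1 μM each). Western blot H-PGDS/β-actin normalized to vehicle as 100; means ± SD, n = 3; two-tailed t test.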

[13] = Protac activity at CRBN/AKR1B1 in human KU812 cells assessed as reduction in AKR1B1 protein level up to 1000 nM measured after 24 hrs by Western blot analysis; details: KU812 cell line, dose nM <=1000, time 24.0 hrs
[14] = biological target: T2, Protein cereblon/Hematopoietic prostaglandin D synthase (Homo sapiens); test: Protac activity at CRBN/HPGDS in human KU812 cells assessed as reduction in HPGDS protein level at 100 to 1000 nM measured after 3 hrs by Western blot analysis; type: cell-based; details: KU812 cell line, dose 100-1000 nM; outline: as §3
[15] = test system: Protein cereblon/Prostaglandin E synthase (Homo sapiens); test: Protac activity at CRBN/MPGES-1 in human KU812 cells assessed as reduction in MPGES-1 protein level up to 1000 nM measured after 24 hrs by Western blot analysis; details: KU812 cell line, dose nM <=1000, time 24.0 hrs
[16] = biological target: T2, Protein cereblon/Hematopoietic prostaglandin D synthase (Homo sapiens); test: Protac activity at CRBN/HPGDS in human KU812 cells assessed as induction of HPGDS degradation at 100 nM measured after 6 hrs in presence of ubiquitin-activating enzyme inhibitor MLN7243 by Western blot analysis; type: cell-based; details: KU812 cell line; outline: as §2
[17] = biological target: T2, Protein cereblon/Hematopoietic prostaglandin D synthase (Homo sapiens); test: Protac activity at CRBN/HPGDS in human KU812 cells assessed as reduction in HPGDS protein level at >=10 nM measured after 6 to 24 hrs by Western blot analysis; type: cell-based; details: KU812 cell line, dose nM >=10, time 6-24 hrs; outline: as §3
[18] = biological target: T2, Protein cereblon/Hematopoietic prostaglandin D synthase (Homo sapiens); test: Protac activity at CRBN/HPGDS in human KU812 cells assessed as decrease in HPGDS protein level by measuring protein turnover at 100 nM measured within 6 hrs in presence of protein synthesis inhibitor cycloheximide by Western blot analysis; type: cell-based; details: KU812 cell line; outline: as §4
[19] = biological target: T1, Hematopoietic prostaglandin D synthase; test: Induction of HPGDS degradation in human KU812 cells at 1 uM measured after 6 hrs in presence of TFC-007 by Western blot analysis; type: cell-based; details: KU812 cell line; outline: as §5
[20] = biological target: T2, Protein cereblon/Hematopoietic prostaglandin D synthase (Homo sapiens); test: Induction of CRBN-mediated HPGDS degradation in human KU812 cells at 10 to 100 nM incubated for 24 hrs followed by compound washout and further incubated for 6 hrs in compound-free medium by Western blot analysis; type: cell-based; details: KU812 cell line, dose 10-100 nM; outline: as §1
[21] = biological target: T1, Hematopoietic prostaglandin D synthase; test: Inhibition of recombinant human HPGDS using [14C]-PGH2 as substrate preincubated for 1 min in presence of MgCl2 followed by substrate addition and measured after 45 mins by radioactive imaging analysis
[22] = biological target: T1, Hematopoietic prostaglandin D synthase; test: Induction of HPGDS degradation in human KU812 cells at 1 uM measured after 6 hrs in presence of pomalidomide by Western blot analysis; type: cell-based; details: KU812 cell line; outline: as §5
[23] = biological target: T1, Hematopoietic prostaglandin D synthase; test: Inhibition of recombinant human HPGDS
[24] = biological target: Baculoviral IAP repeat-containing protein 2/Hematopoietic prostaglandin D synthase (Homo sapiens) (UniProt Q13490+O60760); test: SNIPER activity at IAP1/HPGDS in human KU812 cells assessed as reduction in HPGDS protein level up to 1000 nM measured after 6 hrs by Western blot analysis; type: cell-based; details: KU812 cell line, dose nM <=1000, time 6.0 hrs

inhibition [1]: inactive
solubility [2]: Soluble
inhibition [3]: Active
pIC50 [4]: 6.49
pIC50 [5]: 6.49
Activity [6]: inactive
Structure (SMILES): CN1C(=O)CCC(N2C(=O)c3cccc(NCCOCCOCCOCCOCCOCCC(=O)N4CCN(C(=O)C5CCN(c6ccc(NC(=O)c7cnc(Oc8ccccc8)nc7)cc6)CC5)CC4)c3C2=O)C1=O (stereo not given)

Activity [7]: inactive
inhibition [1]: Active
Activity [8]: Active
Activity [9]: inactive
Activity [10]: Active
solubility [2]: Soluble
Activity [11]: inactive
inhibition [3]: Active
Activity [12]: Active
Activity [13]: inactive
Activity [14]: Active
Activity [15]: inactive
Activity [16]: inactive
pIC50 [4]: 6.58
pIC50 [5]: 6.49
Activity [17]: Active
Activity [18]: Active
Activity [6]: Active
Structure (SMILES): O=C1CCC(N2C(=O)c3cccc(NCCOCCOCCOCCOCCOCCC(=O)N4CCN(C(=O)C5CCN(c6ccc(NC(=O)c7cnc(Oc8ccccc8)nc7)cc6)CC5)CC4)c3C2=O)C(=O)N1 (stereo not given)
Activity (KU812): inactive

Activity [19]: inactive
Structure (SMILES): Nc1cccc2c1C(=O)N(C1CCC(=O)NC1=O)C2=O (stereo not given)

inhibition [1]: inactive
inhibition [3]: Active
Activity [20]: inactive
pIC50 [21]: 7.15
Activity [22]: inactive
pIC50 [4]: 7.15
pIC50 [5]: 6.49
Structure (SMILES): O=C(Nc1ccc(N2CCC(C(=O)N3CCOCC3)CC2)cc1)c1cnc(Oc2ccccc2)nc1

pIC50 [23]: 7.64
Structure (SMILES): CON(C)C(=O)c1[nH]c(C)c(-c2nc3cc(C(=O)c4ccccc4)ccc3[nH]2)c1C

Activity [24]: inactive
Structure (SMILES): CN[C@@H](C)C(=O)N[C@H](C(=O)N1CCC[C@H]1c1nc(C(=O)c2cccc(OCCOCCOCC(=O)N3CCN(C(=O)C4CCN(c5ccc(NC(=O)c6cnc(Oc7ccccc7)nc6)cc5)CC4)CC3)c2)cs1)C1CCCCC1
